Test results reported in ChEMBL document CHEMBL1158972, “New cytotoxic beta-carboline alkaloids from the marine bryozoan, Cribricellina cribraria” (J Nat Prod, 1991).
In brackets after ≈: the same amount, converted by molar mass. Activity calls are given as the source filed them. The calls are words filed in the database; no cut-off is given here.

Tests used:
[1] = tested on: Pseudomonas aeruginosa; assay: Antimicrobial activity against Pseudomonas aeruginosa assessed per disk; type: functional
[2] = tested on: P388; assay: Cytotoxicity against mouse P388 cells; type: functional, cell-based
In short: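 P-388 leukemia line (ATCC CCL 46). The value is the sample concentration, in ng/ml, that reduces cell growth by 50%.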

[3] = tested on: Candida albicans; assay: Antimicrobial activity against Candida albicans assessed per disk; type: functional
[4] = tested on: Amorphotheca resinae; assay: Antimicrobial activity against Cladosporium resinae assessed per disk; type: functional
[5] = tested on: Escherichia coli; assay: Antimicrobial activity against Escherichia coli assessed per disk; type: functional
[6] = tested on: Bacillus subtilis; assay: Antimicrobial activity against Bacillus subtilis assessed per disk; type: functional
[7] = tested on: Human alphaherpesvirus 1; assay: Antiviral activity against Herpes simplex virus (type 1 / strain F) ATCC VR 733 in african green monkey BSC1 cells assessed as excess radius from disk edge at 20 ug/disk; type: functional, organism-based; settings: BSC-1
In short: (§1)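 Disc assay of herpes simplex type I (strain F, ATCC VR 733) on a BSC cell line (ATCC CCL 26). The antiviral zone is scored as excess radius from the disc edge: 2+ = 2-4 mm, 3+ = 4-6 mm, ww = zone over the whole well.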

[8] = tested on: Trichophyton mentagrophytes; assay: Antimicrobial activity against Trichophyton mentagrophytes assessed per disk; type: functional
[9] = Cytotoxicity against african green monkey BSC1 cells at 20 ug/disk; type: cell-based; settings: chlorocebus aethiops, bsc-1
In short: (§2)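 Cytotoxic zone around the disc on a BSC monolayer (ATCC CCL 26), scored as excess radius beyond the disc edge: 2+ = 2-4 mm, 3+ = 4-6 mm, ww = zone over the whole well.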

[10] = tested on: Amorphotheca resinae; assay: Antimicrobial activity against Cladosporium resinae at 100 units; type: functional, organism-based
[11] = tested on: Trichophyton mentagrophytes; assay: Antimicrobial activity against Trichophyton mentagrophytes at 100 units; type: functional, organism-based
[12] = tested on: Poliovirus 1; assay: Antiviral activity against Polio virus 1 Pfizer vaccine in african green monkey BSC1 cells assessed as excess radius from disk edge at 20 ug/disk; type: functional, organism-based; settings: BSC-1
In short: (§3)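 Disc assay on BSC cell monolayers (ATCC CCL 26) infected with the Pfizer vaccine strain of poliovirus, with the virus grown on BSC cells. Scored by the radius of the antiviral/cytotoxic zone beyond the disc edge: 2+ = 2-4 mm, 3+ = 4-6 mm, ww = zone over the whole well.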

[13] = tested on: Poliovirus 1; assay: Antiviral activity against Polio virus 1 Pfizer vaccine in african green monkey BSC1 cells assessed as excess radius from disk edge at 0.5 ug/disk; type: functional, BSC-1; settings: Enterovirus C; read-out: IZ; in short: as §3
[14] = tested on: Human alphaherpesvirus 1; assay: Antiviral activity against Herpes simplex virus (type 1 / strain F) ATCC VR 733 in african green monkey BSC1 cells assessed as excess radius from disk edge at 0.5 ug/disk; type: functional, BSC-1; settings: Human alphaherpesvirus 1, Strain F ATCC VR 733; read-out: IZ; in short: as §1
[15] = Cytotoxicity against african green monkey BSC1 cells at 0.4 ug/disk; type: cell-based; settings: chlorocebus aethiops, bsc-1; in short: as §2
[16] = tested on: Human alphaherpesvirus 1; assay: Antiviral activity against Herpes simplex virus (type 1 / strain F) ATCC VR 733 in african green monkey BSC1 cells assessed as excess radius from disk edge at 0.4 ug/disk; type: functional, organism-based; settings: BSC-1; in short: as §1
[17] = Cytotoxicity against african green monkey BSC1 cells at 2 ug/disk; type: cell-based; settings: chlorocebus aethiops, bsc-1; in short: as §2
[18] = Cytotoxicity against african green monkey BSC1 cells at 0.5 ug/disk; type: cell-based; settings: chlorocebus aethiops, bsc-1; in short: as §2
[19] = tested on: Poliovirus 1; assay: Antiviral activity against Polio virus 1 Pfizer vaccine in african green monkey BSC1 cells assessed as excess radius from disk edge at 0.4 ug/disk; type: functional, organism-based; settings: BSC-1; in short: as §3
[20] = tested on: Candida albicans; assay: Antimicrobial activity against Candida albicans at 30 ug; type: functional; settings: read-out: IZ
[21] = tested on: Bacillus subtilis; assay: Antimicrobial activity against Bacillus subtilis at 30 ug; type: functional; settings: read-out: IZ
[22] = tested on: Human alphaherpesvirus 1; assay: Antiviral activity against Herpes simplex virus (type 1 / strain F) ATCC VR 733 in african green monkey BSC1 cells assessed as excess radius from disk edge at 1 ug/disk; type: functional, organism-based; settings: BSC-1; in short: as §1
[23] = Cytotoxicity against african green monkey BSC1 cells at 5 ug/disk; type: cell-based; settings: chlorocebus aethiops, bsc-1; in short: as §2
[24] = Cytotoxicity against african green monkey BSC1 cells at 1 ug/disk; type: cell-based; settings: chlorocebus aethiops, bsc-1; in short: as §2
[25] = tested on: Human alphaherpesvirus 1; assay: Antiviral activity against Herpes simplex virus (type 1 / strain F) ATCC VR 733 in african green monkey BSC1 cells assessed as excess radius from disk edge at 5 ug/disk; type: functional, BSC-1; settings: Human alphaherpesvirus 1, Strain F ATCC VR 733; read-out: IZ; in short: as §1
[26] = Cytotoxicity against african green monkey BSC1 cells at 10 ug/disk; type: cell-based; settings: chlorocebus aethiops, bsc-1; in short: as §2
[27] = tested on: Human alphaherpesvirus 1; assay: Antiviral activity against Herpes simplex virus (type 1 / strain F) ATCC VR 733 in african green monkey BSC1 cells assessed as excess radius from disk edge at 40 ug/disk; type: functional, BSC-1; settings: Human alphaherpesvirus 1, Strain F ATCC VR 733; read-out: IZ; in short: as §1
[28] = Cytotoxicity against african green monkey BSC1 cells at 40 ug/disk; type: cell-based; settings: chlorocebus aethiops, bsc-1; in short: as §2
[29] = tested on: Human alphaherpesvirus 1; assay: Antiviral activity against Herpes simplex virus (type 1 / strain F) ATCC VR 733 in african green monkey BSC1 cells assessed as excess radius from disk edge at 10 ug/disk; type: functional, organism-based; settings: BSC-1; in short: as §1
[30] = tested on: Human alphaherpesvirus 1; assay: Antiviral activity against Herpes simplex virus (type 1 / strain F) ATCC VR 733 in african green monkey BSC1 cells assessed as excess radius from disk edge at 2 ug/disk; type: functional, BSC-1; settings: Human alphaherpesvirus 1, Strain F ATCC VR 733; read-out: IZ; in short: as §1

Compound | MIC [1] | IC50 [2] | MIC [3] | MIC [4] | MIC [5] | MIC [6] | inhibition zone (IZ) [7] | MIC [8] | inhibition zone (IZ) [9] | inhibition zone (IZ) [12] | also measured
CC(C)c1nccc2c1[nH]c1ccccc12 | >60 µg | 13 µg/mL (≈ 61.8 µM) | 1.9 µg | 15 µg | >120 µg | 7.5 µg | inactive | 0.45 µg | Not Active |  | 
NYSTATIN |  |  |  |  |  |  |  |  |  |  | inhibition zone (IZ) [10]: 12 mm; inhibition zone (IZ) [11]: 4 mm
c1ccc2c(c1)[nH]c1cnccc12 [NORHARMANE] | >60 µg | 25 µg/mL (≈ 149 µM) | 1.9 µg | 15 µg | 3.7 µg | 7.5 µg | inactive | 0.9 µg | Not Active | inactive | 
CCc1nccc2c1[nH]c1c(O)cccc12 | >60 µg | > 12.5 µg/mL | 30 µg | >60 µg | 30 µg | 30 µg | inactive | 30 µg | Not Active | inactive | 
CCCc1nccc2c1[nH]c1ccccc12 | >60 µg | 25 µg/mL (≈ 119 µM) | >120 µg | >120 µg | >120 µg | >120 µg | inactive | 15 µg | Not Active |  | 
C=Cc1nccc2c1[nH]c1c(O)cccc12 | >60 µg |  | 15 µg | 3.7 µg | >60 µg | 7.5 µg |  | 0.45 µg |  |  | zone of inhibition at 0.5 µg/disc [13]: 1 mm; zone of inhibition at 0.5 µg/disc [14]: 1 mm; inhibition zone (IZ) [15]: Not Active; inhibition zone (IZ) [16]: inactive; inhibition zone (IZ) [17]: Active; inhibition zone (IZ) [18]: 2 mm; inhibition zone (IZ) [19]: inactive
O=C(N[C@H](CO)[C@H](O)c1ccc([N+](=O)[O-])cc1)C(Cl)Cl [CHLORAMPHENICOL] |  |  |  |  |  |  |  |  |  |  | zone of inhibition at 30 µg/disc [20]: 8 mm; zone of inhibition at 30 µg/disc [21]: 12 mm
CC1NC(C(=O)O)Cc2c1[nH]c1ccccc21 (stereo not drawn) | >60 µg | > 125 µg/mL | >60 µg | >60 µg | >60 µg | >60 µg | inactive | >60 µg | Not Active | inactive | 
C=Cc1nccc2c1[nH]c1c(OC(C)=O)cccc12 | >60 µg | 0.65 µg/mL (≈ 2.58 µM) | 15 µg | >60 µg | >60 µg | 7.5 µg |  | 0.9 µg |  |  | inhibition zone (IZ) [22]: inactive; inhibition zone (IZ) [23]: 2 mm; inhibition zone (IZ) [17]: Active; inhibition zone (IZ) [24]: Not Active; zone of inhibition at 5 µg/disc [25]: 1 mm; Activity [9]: Active
C=Cc1nccc2c1[nH]c1ccccc12 | >60 µg | 0.1 µg/mL (≈ 0.515 µM) | 1.9 µg | 0.9 µg | 30 µg | 1.9 µg |  | 0.1 µg |  |  | zone of inhibition at 0.5 µg/disc [14]: 1 mm; inhibition zone (IZ) [15]: Not Active; inhibition zone (IZ) [16]: inactive; inhibition zone (IZ) [17]: Active; inhibition zone (IZ) [18]: 2 mm
CCCCCCc1nccc2c1[nH]c1ccccc12 | >60 µg | 9 µg/mL (≈ 35.7 µM) | >60 µg | 7.5 µg | >60 µg | >60 µg |  | 1.9 µg |  |  | inhibition zone (IZ) [26]: 1 mm; zone of inhibition at 40 µg/disc [27]: 1 mm; inhibition zone (IZ) [28]: 1 mm; inhibition zone (IZ) [29]: inactive
COC(=O)C1Cc2c([nH]c3ccccc23)C(C)N1 (stereo not drawn) | >60 µg | 120 µg/mL (≈ 491 µM) | 7.5 µg | >60 µg | >60 µg | >60 µg | inactive | >60 µg | Not Active | inactive | 
CCc1ncc(S(C)(=O)=O)c2c1[nH]c1ccccc12 | >60 µg | > 12.5 µg/mL | >60 µg | >60 µg | >60 µg | 30 µg | inactive | 30 µg | Not Active |  | 
CCc1nccc2c1[nH]c1c(OC)cccc12 | >60 µg | > 12.5 µg/mL | 7.5 µg | >60 µg | >60 µg | >60 µg | inactive | 7.5 µg | Not Active | inactive | 
C=Cc1nccc2c1[nH]c1c(OC)cccc12 | >60 µg | 0.1 µg/mL (≈ 0.446 µM) | 7.5 µg | 15 µg | >60 µg | 7.5 µg |  | 0.45 µg |  |  | zone of inhibition at 0.5 µg/disc [14]: 1 mm; inhibition zone (IZ) [15]: Not Active; inhibition zone (IZ) [16]: inactive; inhibition zone (IZ) [17]: 2 mm; inhibition zone (IZ) [18]: 1 mm; zone of inhibition at 2 µg/disc [30]: 1 mm
CCc1nccc2c1[nH]c1ccccc12 | >60 µg | 25 µg/mL (≈ 127 µM) | 1.9 µg | 30 µg | >120 µg | 7.5 µg | inactive | 1.9 µg | Not Active | inactive | 
Cc1nccc2c1[nH]c1ccccc12 [HARMAN] | >60 µg | 25 µg/mL (≈ 137 µM) | 1.9 µg | 15 µg | 60 µg | 7.5 µg | inactive | 3.7 µg | Not Active | inactive | 
